pKi: −log10 of the molar value.

The nature of data set [1]: Metabolic stability in mouse liver microsomes assessed as compound remaining and measured after 60 mins in presence of beta-NADPH by liquid chromatography tandem mass spectrometry analysis. It counts as ADME, Microsome. To be noted: read-out: Stability. In a few lines:
(§1)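 Percent of compound remaining after 60 min incubation with liver microsomes of each species (human, rat, mouse). Values are the mean of three independent experiments.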

Data set [2] can be described thus: Metabolic stability in rat liver microsomes assessed as compound remaining and measured after 60 mins in presence of beta-NADPH by liquid chromatography tandem mass spectrometry analysis. The format is ADME, Microsome. To be noted: read-out: Stability. In a few lines: as §1
On the technique in general: Liver microsomes are vesicles of endoplasmic reticulum, rich in cytochrome P450 enzymes.

Data set [3] deals with hERG (KCNH2) (Homo sapiens, UniProt Q12809). Kind of data set: Inhibition of human ERG expressed in human HEK293 cells at 10 uM for 2 mins by whole-cell patch-clamp system. It counts as toxicity, cell-based. The note with it: HEK293 cells expressing human ERG. In a few lines: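 hERG inhibition was measured by automated patch clamp in HEK293 cells expressing hERG. Values are the mean of three independent experiments.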

Data set [4] is described as follows: Metabolic stability in human liver microsomes assessed as compound remaining and measured after 60 mins in presence of beta-NADPH by liquid chromatography tandem mass spectrometry analysis. The format is ADME, Microsome. The note with it: read-out: Stability. In a few lines:
as §1

Data set [5] is described as follows: Half life in ICR mouse serum at 10 mg/kg, ip. It counts as ADME, organism-based. In a few lines:
(§2)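 Single intraperitoneal injection, 10 mg/5 mL per kilogram, to male ICR mice aged eight weeks (n = 3). Serum concentration–time profiles were measured, giving AUC0–∞ […], Cmax, Tmax and serum half-life.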

Data set [6] addresses T1, Amine oxidase [flavin-containing] B (Homo sapiens, UniProt P27338).
T1 sequence (P27338 whole entry): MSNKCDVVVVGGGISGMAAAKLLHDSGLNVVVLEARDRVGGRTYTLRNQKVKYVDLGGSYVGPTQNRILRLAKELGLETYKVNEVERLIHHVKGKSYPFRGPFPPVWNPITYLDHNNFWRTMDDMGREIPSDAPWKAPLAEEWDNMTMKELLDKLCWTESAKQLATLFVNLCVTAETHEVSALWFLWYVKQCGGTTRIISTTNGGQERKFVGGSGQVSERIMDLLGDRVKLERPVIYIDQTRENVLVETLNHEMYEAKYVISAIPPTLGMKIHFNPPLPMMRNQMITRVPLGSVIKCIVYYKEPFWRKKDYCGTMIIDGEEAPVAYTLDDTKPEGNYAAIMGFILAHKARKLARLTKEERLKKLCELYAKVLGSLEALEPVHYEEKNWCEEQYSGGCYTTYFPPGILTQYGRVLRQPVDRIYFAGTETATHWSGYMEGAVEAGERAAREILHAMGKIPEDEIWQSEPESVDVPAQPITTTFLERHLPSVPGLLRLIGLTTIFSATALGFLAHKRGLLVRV
Kind of data set: Inhibition of MAO-B (unknown origin) using tyramine as substrate and measured after 10 mins by peroxidase-coupled reaction method.

The nature of data set [7]: AUC (0-infinity) in ICR mouse at 10 mg/kg, ip. It counts as ADME, organism-based. Further details: time infinity, dose 10 mg/kg, route ip. To be noted: in vivo. In a few lines: as §2
The nature of data set [8]: Cmax in ICR mouse serum at 10 mg/kg, ip. It counts as ADME, organism-based. Also noted: dose 10 mg/kg, route ip. In a few lines:
as §2

Data set [9] addresses T2, Amine oxidase [flavin-containing] A (Homo sapiens, UniProt P21397).
T2 sequence (P21397 whole entry): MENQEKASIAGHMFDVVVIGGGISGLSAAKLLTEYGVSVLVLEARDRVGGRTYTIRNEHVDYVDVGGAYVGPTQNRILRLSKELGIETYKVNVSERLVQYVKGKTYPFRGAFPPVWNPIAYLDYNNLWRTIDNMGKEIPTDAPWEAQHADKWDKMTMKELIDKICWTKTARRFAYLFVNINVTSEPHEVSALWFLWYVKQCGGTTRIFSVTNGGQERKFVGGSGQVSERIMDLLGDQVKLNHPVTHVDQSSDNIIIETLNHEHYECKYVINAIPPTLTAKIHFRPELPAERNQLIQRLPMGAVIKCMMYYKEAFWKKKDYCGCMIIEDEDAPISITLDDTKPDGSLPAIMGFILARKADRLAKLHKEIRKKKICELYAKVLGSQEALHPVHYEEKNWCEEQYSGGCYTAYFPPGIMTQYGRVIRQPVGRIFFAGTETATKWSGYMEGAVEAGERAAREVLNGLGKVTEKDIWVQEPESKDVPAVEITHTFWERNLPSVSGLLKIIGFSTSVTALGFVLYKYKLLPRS
Kind of data set: Inhibition of MAO-A (unknown origin) using tyramine as substrate and measured after 10 mins by peroxidase-coupled reaction method.

The nature of data set [10]: Tmax in ICR mouse serum at 10 mg/kg, ip. The format is ADME, organism-based. In a few lines: as §2

Chain of hERG (KCNH2) (Q12809 whole entry): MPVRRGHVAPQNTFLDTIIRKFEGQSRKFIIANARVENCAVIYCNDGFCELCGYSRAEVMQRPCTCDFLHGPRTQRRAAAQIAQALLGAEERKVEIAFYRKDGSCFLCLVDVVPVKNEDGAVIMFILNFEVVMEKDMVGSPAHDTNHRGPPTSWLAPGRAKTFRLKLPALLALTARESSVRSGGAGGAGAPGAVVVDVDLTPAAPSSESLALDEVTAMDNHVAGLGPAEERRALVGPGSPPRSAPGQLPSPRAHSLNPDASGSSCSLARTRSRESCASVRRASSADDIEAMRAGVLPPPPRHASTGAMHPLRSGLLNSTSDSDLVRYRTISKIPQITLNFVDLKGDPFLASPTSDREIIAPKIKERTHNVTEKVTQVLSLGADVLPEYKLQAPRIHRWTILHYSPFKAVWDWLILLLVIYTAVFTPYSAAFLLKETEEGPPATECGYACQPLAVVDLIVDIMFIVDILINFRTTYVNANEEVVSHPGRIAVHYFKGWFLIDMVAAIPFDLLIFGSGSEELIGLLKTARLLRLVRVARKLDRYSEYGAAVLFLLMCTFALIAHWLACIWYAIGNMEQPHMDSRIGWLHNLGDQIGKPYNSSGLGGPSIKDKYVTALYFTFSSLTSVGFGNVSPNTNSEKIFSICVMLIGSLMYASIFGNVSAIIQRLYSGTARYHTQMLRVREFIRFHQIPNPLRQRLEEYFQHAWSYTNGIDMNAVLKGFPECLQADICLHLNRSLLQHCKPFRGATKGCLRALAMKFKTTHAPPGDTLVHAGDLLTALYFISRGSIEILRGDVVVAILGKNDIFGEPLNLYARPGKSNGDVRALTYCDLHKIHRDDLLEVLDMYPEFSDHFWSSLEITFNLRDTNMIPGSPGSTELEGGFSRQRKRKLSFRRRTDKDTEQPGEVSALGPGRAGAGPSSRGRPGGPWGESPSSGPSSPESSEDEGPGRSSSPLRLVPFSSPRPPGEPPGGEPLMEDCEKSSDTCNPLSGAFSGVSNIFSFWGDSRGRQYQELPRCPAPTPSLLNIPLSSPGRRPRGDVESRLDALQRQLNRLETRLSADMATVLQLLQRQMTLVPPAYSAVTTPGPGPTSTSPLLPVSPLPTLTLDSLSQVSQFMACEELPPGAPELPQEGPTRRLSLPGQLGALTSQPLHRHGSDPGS

Take `O=C(CNC1CC1c1cc(F)cc(F)c1OCc1cccnc1F)N1CCC2(CCCN2)CC1` (configuration not stated): the remaining at 1 h in data set [1] was 42%; in data set [2], 20%; in data set [4], 41%. For the same molecule, the inhibition (usually how much of the control response was suppressed) at 2 min, 10 µM in [3] worked out at 62%.
Regarding `COCCN1CCN(C(=O)CNC2CC2c2cc(F)cc(F)c2OCc2cc[nH]n2)CC1` (configuration not stated), the inhibition at 2 min, 10 µM in [3] was 8%.
Still for that read-out and setting: then `COCCN1CCN(C(=O)CNC2CC2c2cc(F)cc(F)c2OCc2ccccc2)CC1` (configuration not stated), with 50%.
The same measure, in the same setting: then `COCCN1CCN(C(=O)CNC2CC2c2cc(F)cc(F)c2OCCc2ccc(F)cc2)CC1` (configuration not stated), with more than 100%.
On the same count and under the same terms, then `COCCN1CCN(C(=O)CNC2CC2c2cc(F)cc(F)c2OCc2ccnc(F)c2)CC1` (configuration not stated), with 46%.
Molecule `COCCN1CCN(C(=O)CNC2CC2c2cc(F)cc(F)c2OCCc2ccccc2)CC1` (configuration not stated) returned an inhibition at 2 min, 10 µM in [3] of 76%.
On to `O=C(CNC1CC1c1cc(F)cc(F)c1OCc1cccnc1F)N1CCC(N2CC3CCC(C2)N3)CC1` (configuration not stated), for which the values for the remaining at 1 h in [1], in data set [2] and in data set [4] were 25%, 24% and 0%, respectively. Also, the inhibition at 2 min, 10 µM in data set [3] was found to be 23%.
As for `O=C(CN[C@H]1C[C@@H]1c1cc(F)cc(F)c1OCc1cccnc1F)N1CCC2(CCNC2)CC1`, the half-life – broadly, how long it takes for the measured level to halve – in data set [5] is 234 min. Also, the pKi in data set [6] and in [9] was less than 3.60 each time. In data set [7], the AUC(0-inf) (commonly the area under the concentration-time curve extrapolated to infinity) was found to be 5.09 µM·h. For the same molecule, the remaining at 1 h in [1] was determined as 62%; in [2] it was 62%; in data set [4], 38%. In addition, the peak level in data set [8] (Cmax) was 3030 nM. Besides, the Tmax (as a rule, the time at which the peak concentration occurs) in data set [10] was found to be 30 min.
Take `COCCN1CCN(C(=O)CNC2CC2c2cc(F)cc(F)c2OCc2cnn(C)c2)CC1` (configuration not stated): the inhibition at 2 min, 10 µM in [3] turned out to be 14%.
As for `O=C(CNC1CC1c1cc(F)cc(F)c1OCc1cccnc1F)N1CCC2(CCNC2)CC1` (configuration not stated), the remaining at 1 h worked out at 73% in data set [1], 56% in data set [2] and 44% in [4]. Besides, the inhibition at 2 min, 10 µM in data set [3] amounted to 10%.
The matching figures for `O=C(CNC1CC1c1cc(F)cc(F)c1OCc1cccnc1F)N1CCC(N2CC3CCC(C2)O3)CC1` (configuration not stated): 0%, 0%, 0% and 32%.
In [5], `CN1CCN(C(=O)CNC2CC2c2cc(F)cc(F)c2OCc2ccccc2)CC1` (racemic) showed a half-life of 57 min. The molecule further came in with an AUC(0-inf) in data set [7] of 0.98 µM·h. The Cmax (as a rule, the peak of the concentration-time curve) in data set [8] was determined as 960 nM. Moreover, in data set [3], the inhibition at 2 min, 10 µM was found to be 51%. For the same molecule, in data set [10], the Tmax was 15 min.
In data set [3], `COCCN1CCN(C(=O)CNC2CC2c2cc(F)cc(F)c2OCc2cccnc2F)CC1` (configuration not stated) returned an inhibition at 2 min, 10 µM of 21%.
Turning to `O=C(CN[C@@H]1C[C@H]1c1cc(F)cc(F)c1OCc1cccnc1F)N1CCC2(CCNC2)CC1`, the negative logarithm of the Ki (pKi) in [6] and in data set [9] was less than 3.60 in each case. Also, the remaining at 1 h in [1] came out at 73%; in data set [2], 55%; in [4] it was 45%.
